Experimental data reported in ChEMBL document CHEMBL1208689, “5-Lipoxygenase-activating protein inhibitors. Part 3: 3-{3-tert-Butylsulfanyl-1-[4-(5-methoxy-pyrimidin-2-yl)-benzyl]-5-(5-methyl-pyridin-2-ylmethoxy)-1H-indol-2-yl]-2,2-dimethyl-propionic acid (AM643)-A potent FLAP inhibitor suitable for topical administration” (Bioorg Med Chem Lett, 2010).
The source made the active and inactive calls. The calls are words filed in the database; no cut-off is given here.

Tests used:
[1] = Inhibition of […]-induced LTB4 synthesis in human leukocytes; format: functional, cell-based; details: Leukocyte
In short: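 Human leukocytes stimulated with calcium ionophore […]; LTB4 synthesis measured; IC50.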

Rattus norvegicus [2] = organism: Rattus norvegicus; assay: Toxicity in rat assessed as change in body weight after 72 hrs; format: organism-based; details: in vivo
In short: (§1)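 Healthy male rats shaved and skin abraded; 2 mL of 10 mg/mL solution in topical vehicle applied over 20% of body area, occluded 24 h, site then cleaned. Draize scoring for erythema/edema and body weight followed over 72 h.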

Mus musculus [3] = assay: Inhibition of arachidonic acid-induced ear edema in mouse at 30 mg/kg, po administered 4 hrs before arachidonic acid challenge; format: functional
In short: (§2)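 Mice given 30 mg/kg orally in 0.5% methocel 4 h before AA (4 mg in 40 µL ethanol) on one ear, ethanol alone on the other. After 30 min, 6 mm punches weighed and assayed for LTB4 and CysLTs. n = 3/group; means ± SEM; two-tailed t-test versus vehicle.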

Mus musculus [4] = assay: Inhibition of arachidonic acid-induced LTB4 production in topically dosed mouse at 1 to 10%; format: functional, organism-based
Cytochrome P450 2C9 = Cytochrome P450 2C9 (Homo sapiens, UniProt P11712); assay: Inhibition of CYP2C9; format: ADME
Chain of Cytochrome P450 2C9 (P11712 whole entry): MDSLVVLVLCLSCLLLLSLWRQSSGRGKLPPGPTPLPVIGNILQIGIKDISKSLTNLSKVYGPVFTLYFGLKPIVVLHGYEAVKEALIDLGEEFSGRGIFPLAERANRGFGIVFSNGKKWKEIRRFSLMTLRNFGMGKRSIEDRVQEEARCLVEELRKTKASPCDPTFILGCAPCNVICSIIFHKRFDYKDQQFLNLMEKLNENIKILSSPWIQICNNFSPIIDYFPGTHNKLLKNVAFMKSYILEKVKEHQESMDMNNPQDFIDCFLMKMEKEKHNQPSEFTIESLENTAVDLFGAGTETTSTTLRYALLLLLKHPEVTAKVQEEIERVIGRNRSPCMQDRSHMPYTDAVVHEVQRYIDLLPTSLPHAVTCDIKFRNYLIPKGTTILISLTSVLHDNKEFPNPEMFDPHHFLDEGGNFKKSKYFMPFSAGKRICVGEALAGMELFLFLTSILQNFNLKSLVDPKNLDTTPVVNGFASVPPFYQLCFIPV

Mus musculus [5] = assay: Inhibition of arachidonic acid-induced LTB4 production in topically dosed mouse at 0.1%; format: functional
In short: (§3)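 AA (4 mg/ear in ethanol) applied topically to mouse ear, compound applied topically at 0.01% or 0.1%. After 30 min, 6 mm ear punches weighed and assayed for CysLTs and LTB4. n = 3/group; means ± SEM; ANOVA with Dunnett's post hoc test, or t-test, versus vehicle.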

Rattus norvegicus [6] = assay: Skin irritant activity in abraded rat skin model at 10 mg/mL (2 mL), topical after 72 hrs; details: in vivo
Blood [7] = assay: Inhibition of […]-induced LTB4 synthesis in mouse whole blood after 15 mins; format: functional, tissue-based; details: 0.25 h
Mus musculus [8] = assay: Inhibition of arachidonic acid-induced LTB4 production in topically dosed mouse ear; format: functional, organism-based; in short: as §3
Blood [9] = assay: Inhibition of […]-induced LTB4 synthesis in human whole blood after 5 hrs; format: functional, tissue-based
Blood [10] = assay: Inhibition of […]-induced LTB4 synthesis in rat whole blood after 15 mins; format: functional, tissue-based; details: 0.25 h
Mus musculus [11] = assay: Inhibition of arachidonic acid-induced LTB4 production in mouse ear at 30 mg/kg, po administered 4 hrs before arachidonic acid challenge; format: functional; in short: as §2
Blood [12] = assay: Inhibition of […]-induced LTB4 synthesis in mouse whole blood after 4 hrs; format: functional, tissue-based
[13] = Solubility of the compound in transcutol; format: physicochemical
Blood [14] = assay: Inhibition of […]-induced LTB4 synthesis in human whole blood after 15 mins; format: functional, tissue-based; details: 0.25 h
Mus musculus [15] = assay: Inhibition of arachidonic acid-induced cysteinyl leukotriene production in topically dosed mouse at 0.1%; format: functional; in short: as §3
Mus musculus [16] = assay: Inhibition of arachidonic acid-induced ear edema in topically dosed mouse at 0.1%; format: functional; in short: as §3
Cytochrome P450 2D6 = Cytochrome P450 2D6 (Homo sapiens, UniProt P10635); assay: Inhibition of CYP2D6; format: ADME
Chain of Cytochrome P450 2D6 (P10635 whole entry): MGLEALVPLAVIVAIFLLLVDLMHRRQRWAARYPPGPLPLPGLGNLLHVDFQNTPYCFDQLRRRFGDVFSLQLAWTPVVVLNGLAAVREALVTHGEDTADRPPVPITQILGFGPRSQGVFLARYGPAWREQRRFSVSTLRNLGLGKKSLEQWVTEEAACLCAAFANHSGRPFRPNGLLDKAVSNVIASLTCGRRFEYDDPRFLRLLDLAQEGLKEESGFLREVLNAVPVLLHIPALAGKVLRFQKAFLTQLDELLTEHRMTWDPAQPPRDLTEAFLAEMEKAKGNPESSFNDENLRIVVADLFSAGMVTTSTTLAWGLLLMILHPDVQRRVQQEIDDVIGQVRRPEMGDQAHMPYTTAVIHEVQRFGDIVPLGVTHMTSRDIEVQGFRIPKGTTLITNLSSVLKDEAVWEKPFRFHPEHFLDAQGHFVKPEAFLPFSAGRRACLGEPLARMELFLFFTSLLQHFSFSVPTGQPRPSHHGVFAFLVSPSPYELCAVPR

[17] = Solubility of the compound in propylene glycol; format: physicochemical
[18] = molecular target: Prostaglandin G/H synthase 1 (Homo sapiens, UniProt P23219); assay: Inhibition of COX1
Chain of Prostaglandin G/H synthase 1 (P23219 whole entry): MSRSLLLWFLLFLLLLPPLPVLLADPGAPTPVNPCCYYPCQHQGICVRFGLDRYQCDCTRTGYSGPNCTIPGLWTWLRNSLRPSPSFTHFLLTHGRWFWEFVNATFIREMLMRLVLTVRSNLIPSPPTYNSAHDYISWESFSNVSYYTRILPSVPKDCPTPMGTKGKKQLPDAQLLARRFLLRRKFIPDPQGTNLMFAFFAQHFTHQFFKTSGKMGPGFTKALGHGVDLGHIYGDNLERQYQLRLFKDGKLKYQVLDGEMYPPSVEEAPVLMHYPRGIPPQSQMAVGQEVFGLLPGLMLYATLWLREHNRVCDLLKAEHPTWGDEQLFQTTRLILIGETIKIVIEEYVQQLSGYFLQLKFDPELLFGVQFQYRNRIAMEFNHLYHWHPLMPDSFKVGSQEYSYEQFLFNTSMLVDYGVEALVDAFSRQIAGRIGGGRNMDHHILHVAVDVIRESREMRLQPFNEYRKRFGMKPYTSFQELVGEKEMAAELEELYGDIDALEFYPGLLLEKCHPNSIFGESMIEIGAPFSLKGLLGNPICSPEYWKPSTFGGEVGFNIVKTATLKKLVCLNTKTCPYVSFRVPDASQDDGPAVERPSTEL

[19] = Drug level in mouse plasma at 30 mg/kg, po after 4.5 hrs; details: read-out: Drug uptake
Rattus norvegicus [20] = assay: Skin irritant activity in abraded rat skin model at 10 mg/mL (2 mL), topical after 72 hrs; details: in vivo; remark: listed apart in the source
[21] = Terminal half life in rat at 1 mg/kg, iv; format: ADME, organism-based; parameters: dose 1 mg/kg, route intravenous; details: in vivo, read-out: beta t1/2 (converted)
In short: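 Rat given 1 mg/kg intravenously in 10% EtOH/40% PEG400/50% water; plasma concentration–time profile used for terminal half-life.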

[22] = molecular target: T1, Prostaglandin G/H synthase 2 (Homo sapiens, UniProt P35354); assay: Inhibition of COX2
T1 sequence (P35354 whole entry): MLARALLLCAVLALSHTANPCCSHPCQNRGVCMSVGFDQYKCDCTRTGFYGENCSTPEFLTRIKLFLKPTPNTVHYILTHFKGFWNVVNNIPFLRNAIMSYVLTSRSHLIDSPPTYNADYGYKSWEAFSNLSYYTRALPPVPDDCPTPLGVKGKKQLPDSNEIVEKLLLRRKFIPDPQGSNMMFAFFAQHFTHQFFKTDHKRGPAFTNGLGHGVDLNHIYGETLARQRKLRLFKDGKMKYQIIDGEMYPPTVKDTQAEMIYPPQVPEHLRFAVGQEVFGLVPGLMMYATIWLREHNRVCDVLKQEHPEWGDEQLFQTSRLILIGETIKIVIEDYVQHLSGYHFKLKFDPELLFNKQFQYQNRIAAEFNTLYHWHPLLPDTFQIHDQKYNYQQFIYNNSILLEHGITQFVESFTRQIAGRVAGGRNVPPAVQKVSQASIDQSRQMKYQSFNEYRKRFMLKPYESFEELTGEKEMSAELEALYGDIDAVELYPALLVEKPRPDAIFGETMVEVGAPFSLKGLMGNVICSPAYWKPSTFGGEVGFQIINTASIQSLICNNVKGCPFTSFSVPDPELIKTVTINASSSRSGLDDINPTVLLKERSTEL

Rattus norvegicus [23] = assay: Skin irritant activity in abraded rat skin model treated topically after 72 hrs; format: ADME, organism-based; details: in vivo, topical_or_ocular; in short: as §1
[24] = Solubility of the compound in water; format: physicochemical; details: buffer
Mus musculus [25] = assay: Inhibition of arachidonic acid-induced cysteinyl leukotriene production in topically dosed mouse ear; format: functional, organism-based; in short: as §3
Cytochrome P450 3A4 = Cytochrome P450 3A4 (Homo sapiens, UniProt P08684); assay: Inhibition of CYP3A4; format: ADME
Chain of Cytochrome P450 3A4 (P08684 whole entry): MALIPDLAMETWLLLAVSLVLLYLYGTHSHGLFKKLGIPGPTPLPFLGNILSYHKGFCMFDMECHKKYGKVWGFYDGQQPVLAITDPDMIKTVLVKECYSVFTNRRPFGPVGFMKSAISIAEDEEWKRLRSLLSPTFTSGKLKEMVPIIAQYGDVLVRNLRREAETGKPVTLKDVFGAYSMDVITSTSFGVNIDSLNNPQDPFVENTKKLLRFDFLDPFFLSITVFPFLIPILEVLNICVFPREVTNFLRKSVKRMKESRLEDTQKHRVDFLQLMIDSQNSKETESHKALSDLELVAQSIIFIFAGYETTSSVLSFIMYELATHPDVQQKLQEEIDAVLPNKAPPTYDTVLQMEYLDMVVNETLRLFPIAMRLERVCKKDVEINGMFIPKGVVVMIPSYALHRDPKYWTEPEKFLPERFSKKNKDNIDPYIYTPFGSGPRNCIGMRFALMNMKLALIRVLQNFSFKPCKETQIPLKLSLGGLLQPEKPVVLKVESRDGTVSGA

[26] = molecular target: T2, Arachidonate 5-lipoxygenase-activating protein (Homo sapiens, UniProt P20292); assay: Binding affinity to FLAP in human PMN by radioligand displacement assay
T2 sequence (P20292 whole entry): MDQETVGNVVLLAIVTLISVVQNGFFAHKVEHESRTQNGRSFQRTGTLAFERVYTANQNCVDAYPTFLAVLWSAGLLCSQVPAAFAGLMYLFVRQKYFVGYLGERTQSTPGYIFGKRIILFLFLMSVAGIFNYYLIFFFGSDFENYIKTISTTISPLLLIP
In short: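 Tritiated-ligand displacement from FLAP-containing membranes; IC50, n = 6.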

Mus musculus [27] = assay: Inhibition of arachidonic acid-induced cysteinyl leukotriene production in mouse ear at 30 mg/kg, po administered 4 hrs before arachidonic acid challenge; format: functional; in short: as §2
Mus musculus [28] = assay: Inhibition of arachidonic acid-induced ear edema in topically dosed mouse at 1 to 10%; format: functional, organism-based
Mus musculus [29] = assay: Inhibition of arachidonic acid-induced cysteinyl leukotriene production in topically dosed mouse at 1 to 10%; format: functional, organism-based
Blood [30] = assay: Inhibition of […]-induced LTB4 synthesis in rat whole blood after 4 hrs; format: functional, tissue-based

IC50 [1]: 0.6 nM | IC50 (Cytochrome P450 2C9): 4500 nM | IC50 (Blood [7]): 26 nM | IC50 (Blood [9]): 81 nM | IC50 (Blood [10]): 78 nM | IC50 (Blood [12]): 4 nM | solubility [13]: 15% | IC50 (Blood [14]): 161 nM | IC50 (Cytochrome P450 2D6): > 30000 nM | solubility [17]: 75% | IC50 [18]: > 100000 nM | concentration at 4.5 h [19]: 1500 nM | half-life [21]: 2 h | IC50 [22]: > 100000 nM | solubility [24]: 10% | IC50 (Cytochrome P450 3A4): 8800 nM | IC50 [26]: 2 nM | IC50 (Blood [30]): 11 nM
SMILES: COc1cnc(-c2ccc(Cn3c(CC(C)(C)C(=O)[O-])c(SC(C)(C)C)c4cc(OCc5ccc(C)cn5)ccc43)cc2)nc1.[Na+]
Activity (Rattus norvegicus [2]): Non-toxic | inhibition in vivo at 30 mg/kg (Mus musculus [3]): 65% | inhibition (Mus musculus [4]): inactive | inhibition (INH) (Mus musculus [5]): 55% | Activity (Rattus norvegicus [6]): Non-toxic | inhibition (Mus musculus [8]): Dose-dependent effect | inhibition in vivo at 30 mg/kg (Mus musculus [11]): 33% | inhibition (INH) (Mus musculus [15]): 37% | inhibition (INH) (Mus musculus [16]): 61% | Activity (Rattus norvegicus [20]): Non-toxic | Activity (Rattus norvegicus [23]): Non-toxic | inhibition (Mus musculus [25]): Dose-dependent effect | inhibition in vivo at 30 mg/kg (Mus musculus [27]): 57% | inhibition (Mus musculus [28]): inactive | inhibition (Mus musculus [29]): inactive
